The values that follow come from ChEMBL document CHEMBL1165893, “Synthesis, anticancer and antioxidant activities of 7-methoxyisoflavanone and 2,3-diarylchromanones” (Eur J Med Chem, 2010).

A short description of series [1]: Antioxidant activity assessed as free radical scavenging activity by lipid peroxidation assay. The format is functional. The gist of the method: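 Lipid peroxidation system initiated with 400 mM FeCl3 and 200 mM L-ascorbic acid (stock levels as printed). Test compound added at several concentrations; control without compound. Incubated 37 °C, 60 min. Stopped with 0.25 N HCl / 1.5% TCA / 0.375% thiobarbituric acid, boiled 15 min, cooled, centrifuged. Absorbance read at 532 nm; percent inhibition versus control used to derive EC50.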

Series [2] has as its system HL-60. Put plainly: Cytotoxicity against human HL60 cells after 5 days by MTT assay. The settings on record: HL-60, 120 h. The format is functional.
Series [3] can be described thus: Cytotoxicity against human PBMC cells after 5 days by MTT assay. The format is cell-based. The gist of the method: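 Cells seeded at 3 × 10^5 cells/mL in 96-well plates and kept at 37 °C in humidified 5% CO2 with test compound for 5 days. PBMC came from healthy donors. Viability read by MTT; CC50 calculated. Mean ± SD of three independent experiments, Student t-test.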

Series [4] deals with HL-60. Put plainly: Induction of apoptosis in human HL60 cells assessed as fragmentation of DNA after 48 hrs by electrophoresis. The format is functional, cell-based. The procedure, abridged: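 HL60 cells exposed to test compound alongside untreated control. After 48 h, DNA extracted, run on 0.8% agarose gel with ethidium bromide, and fragmentation pattern imaged.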
In series [5] the test system is HL-60. As to the kind of experiment: Induction of apoptosis in human HL60 cells after 48 hrs using annexin V-propidium iodide staining by FACS analysis. The format is functional, cell-based. The procedure, abridged: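 HL60 cells incubated with test compound at a concentration set from its CC50. Stained with FITC-Annexin V and analysed by flow cytometry, with treated-cell fluorescence compared against control cells.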
Background: Flow cytometry measures light scatter and fluorescence of single cells or particles in a stream.

Activity calls are given as the source filed them. The calls are words filed in the database; no cut-off is given here. Where only a bound is given, the exact number is not on record here.

With `CCOc1ccc2c(c1)OC(c1ccc(Cl)cc1)C(c1ccccc1)C2=O` (centres undefined), the EC50 (as a rule, the concentration giving half of the maximal effect) in series [1] is 578 µM. The midpoint of cytotoxicity in the series with HL-60 [2], the CC50, lay at 514 µM. Also, the CC50 (as a rule, the concentration giving 50% cytotoxicity) at 120 h in series [3] is more than 2500 µM. The outcome in the series on HL-60 [4] was Active.

`O=C1O[C@H]([C@@H](O)CO)C(O)=C1O` [ASCORBIC ACID]: the half-maximal effective concentration (EC50) in series [1] is 754 µM.

Turning to `COc1ccc2c(c1)OC(c1ccccc1)C(c1ccccc1)C2=O` (centres undefined), in series [1], the 50% effective concentration (EC50) was found to be 500 µM. Further, the 50% cytotoxic concentration (CC50) with HL-60 [2] is 2330 µM. Moreover, in series [3], the CC50 at 120 h was more than 2500 µM. In addition, the outcome in the series with HL-60 [4] was Active.

`COc1ccc2c(c1)OCC(c1ccccc1)C2=O` (centres undefined): the EC50 in series [1] was 965 µM. Further, in the series on HL-60 [2], the CC50 was 82.6 µM. Moreover, the CC50 at 120 h in series [3] came to 521 µM. In addition, the outcome in the series on HL-60 [4] was Active.

With `O=c1[nH]cc(F)c(=O)[nH]1` [FLUOROURACIL], the midpoint of cytotoxicity in the series on HL-60 [2], the CC50, lay at 0.07 µM.

Regarding `COc1ccc2cc3[n+](cc2c1OC)CCc1cc2c(cc1-3)OCO2`, in the series with HL-60 [5], the result was Active.

Take `COc1ccc2c(c1)OC(c1cccc([N+](=O)[O-])c1)C(c1ccccc1)C2=O` (centres undefined): the EC50 in series [1] came to 130 µM. The molecule further yielded a 50% cytotoxic concentration (CC50) with HL-60 [2] of more than 2500 µM. In series [3], this molecule gave a CC50 at 120 h of more than 2500 µM. The outcome in the series with HL-60 [4] was Active.

Consider `CCOc1ccc2c(c1)OC(c1ccccc1)C(c1ccccc1)C2=O` (centres undefined), for which the EC50 in series [1] stood at 877 µM. This molecule also came in with a CC50 in the series with HL-60 [2] of more than 2500 µM. For the same molecule, the CC50 at 120 h in series [3] is more than 2500 µM. In the series on HL-60 [4], the outcome was Active.

Take `CCOc1ccc2c(c1)OC(c1ccc([N+](=O)[O-])cc1)C(c1ccccc1)C2=O` (centres undefined): the EC50 in series [1] was more than 2500 µM. In the series with HL-60 [2], this molecule gave a CC50 of 203 µM. The same molecule yielded a cytotoxic concentration (CC50) at 120 h in series [3] of 1360 µM. The result with HL-60 [4] was Active.

As to `COc1ccc2c(c1)OC(c1ccc([N+](=O)[O-])cc1)C(c1ccccc1)C2=O` (centres undefined), in series [1], the concentration giving a half-maximal response (EC50) is more than 2500 µM. Moreover, the CC50 in the series on HL-60 [2] amounted to 73.2 µM. The midpoint of cytotoxicity in series [3], the CC50 at 120 h, lay at 595 µM. For the same molecule, the outcome with HL-60 [4] was Active.

For the molecule `CCOc1ccc2c(c1)OC(c1cccc([N+](=O)[O-])c1)C(c1ccccc1)C2=O` (centres undefined), the concentration for a half-maximal effect (EC50) in series [1] came to 193 µM. The molecule further had a CC50 with HL-60 [2] of more than 2500 µM. Further, the CC50 at 120 h in series [3] was more than 2500 µM. Besides, the result with HL-60 [4] was Active.

On to `COc1ccc2c(c1)OC(c1ccc(Cl)cc1)C(c1ccccc1)C2=O` (centres undefined), for which the 50% effective concentration (EC50) in series [1] is 165 µM. The molecule also had a CC50 with HL-60 [2] of 2410 µM. The CC50 at 120 h in series [3] was more than 2500 µM. Moreover, the result in the series with HL-60 [4] was Active.
